ChEMBL document CHEMBL5154772, “Biological Investigation of a Water-Soluble Isoginkgetin-Phosphate Analogue, Targeting the Spliceosome with In Vivo Antitumor Activity” (J Med Chem, 2022)
The source made the active and inactive calls.

Columns and labels:
[1] = AUC(0 to t) in Beagle dog at 26.76 mg/kg, iv administered as single dose measured up to 24 hrs; format: ADME, organism-based, Canis lupus familiaris; design: dose 26.76 mg/kg, time < 24 hrs, route iv; details: in vivo
Procedure, shortened: (§1)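 Single intravenous dose. Mice were male C57BL/6J, 12 per route; tail-vein blood was collected under sodium heparin, with 3 mice sampled at each pair of times (0.083/2, 0.25/4, 0.5/8, 1/24 h). Dogs were male beagles (n=3); jugular blood was collected under K2 EDTA predose and at 0.083, 0.25, 0.5, 1, 2, 4, 6, 8 and 24 h. Plasma was prepared from the samples.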

[2] = AUCextra in C57BL/6J mouse at 9.103 mg/kg, ip administered as single dose measured up to 24 hrs; format: ADME, organism-based; details: in vivo
Procedure, shortened: (§2)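 Single intraperitoneal dose in male C57BL/6J mice (12 per route). Tail-vein blood was collected under sodium heparin for plasma, with 3 mice sampled at each pair of times: 0.083/2, 0.25/4, 0.5/8 and 1/24 h. F denotes bioavailability.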

[3] = Toxicity in C57BL/6 mouse assessed as change in body weight at 50 mg/kg, ip administered as single dose and measured after 15 days (reference value: 23.5 to 24.2 g); format: organism-based; details: in vivo, 360 h, time 15 day
Procedure, shortened: (§3)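 Female C57BL/6 mice given one IP injection of 100 µL, at 50, 100, 250 or 500 mg/kg in sterile PBS, two mice per dose; PBS-injected controls. Behaviour checked right after and at 30 min. Body weight recorded every 2–3 days for 15 days, then liver, spleen and kidneys weighed.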

[4] = Toxicity in C57BL/6 mouse assessed as change in body weight at 100 mg/kg, ip administered as single dose and measured after 15 days (reference value: 23.5 to 24.2 g); format: organism-based; details: in vivo, 360 h, time 15 day; procedure, shortened: as §3
[5] = Toxicity in C57BL/6 mouse assessed as change in spleen weight at 500 mg/kg, ip administered as single dose and measured after 15 days (reference value: 0.1 to 0.2 g); format: organism-based; details: in vivo, 360 h, time 15 day; procedure, shortened: as §3
[6] = Toxicity in C57BL/6 mouse assessed as change in kidney weight at 100 mg/kg, ip administered as single dose and measured after 15 days (reference value: 0.3 g); format: organism-based; details: in vivo, 360 h, time 15 day; procedure, shortened: as §3
[7] = Metabolic stability in mouse liver microsomes assessed as intrinsic clearance incubated for 45 mins by HPLC-MS/MS analysis; format: ADME, Microsome; details: read-out: CLH
Procedure, shortened: (§4)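 Incubation with mouse or human liver microsomes for 45 min, with or without NADPH. Remaining parent compound was quantified over time by HPLC-MS/MS and expressed as % remaining; intrinsic clearance is given in μL/min/mg protein.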

[8] = Metabolic stability in human liver microsomes assessed as intrinsic clearance incubated for 45 mins by HPLC-MS/MS analysis; format: ADME, Microsome; details: read-out: CLH; procedure, shortened: as §4
[9] = Plasma protein binding in mouse assessed as unbound fraction at 2 uM by rapid equilibrium dialysis based LC-MS/MS analysis; format: ADME, cell-free
Procedure, shortened: (§5)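 Binding was measured at 2 μM in triplicate by rapid equilibrium dialysis (8K MWCO). Quantification was by UPLC-MS/MS on a phenyl column in positive ESI MRM mode (m/z 727>567), with an ammonium formate pH 5 / 1,5-DMHA mobile phase at 50 °C. Both unbound fraction (fu) and % bound are reported.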

[10] = Plasma protein binding in mouse at 2 uM by rapid equilibrium dialysis based LC-MS/MS analysis; format: ADME, cell-free; details: read-out: PPB (converted); procedure, shortened: as §5
[11] = Plasma protein binding in human at 2 uM by rapid equilibrium dialysis based LC-MS/MS analysis; format: ADME, cell-free; details: read-out: PPB (converted); procedure, shortened: as §5
[12] = biological target: Histamine H2 receptor (Homo sapiens) (UniProt P25021); assay: Antagonist activity at HRH2 (unknown origin) at 10 uM; format: functional; design: scale not given: the % may be the effect or the level left; details: filed as antagonist
Histamine H2 receptor (Homo sapiens), sequence (P25021 whole entry): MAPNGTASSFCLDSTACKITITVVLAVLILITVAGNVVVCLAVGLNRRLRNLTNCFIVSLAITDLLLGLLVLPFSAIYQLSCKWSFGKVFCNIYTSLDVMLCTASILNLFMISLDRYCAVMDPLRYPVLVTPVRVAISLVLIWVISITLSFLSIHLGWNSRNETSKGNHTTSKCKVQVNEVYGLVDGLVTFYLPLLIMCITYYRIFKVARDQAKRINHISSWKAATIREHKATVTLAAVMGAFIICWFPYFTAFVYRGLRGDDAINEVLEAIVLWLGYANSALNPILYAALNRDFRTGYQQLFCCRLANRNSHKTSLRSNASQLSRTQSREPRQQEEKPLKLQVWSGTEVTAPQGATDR
Procedure, shortened: (§6)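 Single-concentration safety screen at 10 μM across a 47-target panel. GPCRs were run in antagonist mode and enzymes in inhibitor mode.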

[13] = biological target: 3',5'-cyclic-AMP phosphodiesterase 4D (Homo sapiens) (UniProt Q08499); assay: Inhibition of PDE4D2 (unknown origin) at 10 uM; procedure, shortened: as §6
3',5'-cyclic-AMP phosphodiesterase 4D (Homo sapiens), sequence (Q08499 whole entry): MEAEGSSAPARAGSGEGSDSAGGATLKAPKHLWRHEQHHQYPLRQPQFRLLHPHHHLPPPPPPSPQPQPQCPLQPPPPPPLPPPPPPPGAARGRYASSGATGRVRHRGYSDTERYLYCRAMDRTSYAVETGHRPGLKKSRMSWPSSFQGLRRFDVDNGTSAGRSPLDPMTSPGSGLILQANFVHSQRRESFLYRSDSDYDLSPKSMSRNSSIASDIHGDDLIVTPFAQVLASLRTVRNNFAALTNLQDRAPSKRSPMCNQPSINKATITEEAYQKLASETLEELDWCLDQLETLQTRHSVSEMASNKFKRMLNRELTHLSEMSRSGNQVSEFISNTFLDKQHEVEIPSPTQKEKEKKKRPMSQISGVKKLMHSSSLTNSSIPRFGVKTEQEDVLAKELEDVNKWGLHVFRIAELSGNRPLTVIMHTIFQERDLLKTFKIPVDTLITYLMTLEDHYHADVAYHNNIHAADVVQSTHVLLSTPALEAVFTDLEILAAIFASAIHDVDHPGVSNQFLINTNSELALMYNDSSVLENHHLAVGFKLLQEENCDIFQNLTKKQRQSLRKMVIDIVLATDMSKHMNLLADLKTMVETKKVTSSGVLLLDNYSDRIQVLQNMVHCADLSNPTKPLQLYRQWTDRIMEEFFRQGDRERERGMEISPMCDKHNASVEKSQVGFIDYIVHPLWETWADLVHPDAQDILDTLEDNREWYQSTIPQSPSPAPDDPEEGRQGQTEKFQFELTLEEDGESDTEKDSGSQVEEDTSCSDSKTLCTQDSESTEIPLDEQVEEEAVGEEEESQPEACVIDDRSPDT

[14] = Tmax in C57BL/6J mouse at 0.711 mg/kg, iv administered as single dose measured up to 24 hrs; format: ADME, organism-based; details: in vivo; procedure, shortened: as §1
[15] = Half life in C57BL/6J mouse at 9.103 mg/kg, ip administered as single dose measured up to 24 hrs; format: ADME, organism-based; details: in vivo; procedure, shortened: as §2
[16] = Oral bioavailability in C57BL/6J mouse at 9.103 mg/kg administered as single dose measured up to 24 hrs; format: ADME, organism-based; details: in vivo
[17] = MRT(0 to t) in C57BL/6J mouse at 9.103 mg/kg, ip administered as single dose measured up to 24 hrs; format: ADME, organism-based; details: in vivo; procedure, shortened: as §2
[18] = MRT(0 to t) in C57BL/6J mouse at 0.711 mg/kg, iv administered as single dose measured up to 24 hrs; format: ADME, organism-based; details: in vivo; procedure, shortened: as §1
[19] = MRT(0 to t) in Beagle dog at 26.76 mg/kg, iv administered as single dose measured up to 24 hrs; format: ADME, organism-based, Canis lupus familiaris; details: in vivo; procedure, shortened: as §1
[20] = AUCextra in Beagle dog at 26.76 mg/kg, iv administered as single dose measured up to 24 hrs; format: ADME, organism-based, Canis lupus familiaris; details: in vivo; procedure, shortened: as §1
[21] = Toxicity in C57BL/6 mouse assessed as change in body weight at 250 mg/kg, ip administered as single dose and measured after 15 days (reference value: 23.5 to 24.2 g); format: organism-based; details: in vivo, 360 h, time 15 day; procedure, shortened: as §3
[22] = Toxicity in C57BL/6 mouse assessed as change in body weight at 500 mg/kg, ip administered as single dose and measured after 15 days (reference value: 23.5 to 24.2 g); format: organism-based; details: in vivo, 360 h, time 15 day; procedure, shortened: as §3
[23] = Toxicity in C57BL/6 mouse assessed as change in liver weight at 100 mg/kg, ip administered as single dose and measured after 15 days (reference value: 1.2 to 1.3 g); format: organism-based; details: in vivo, 360 h, time 15 day; procedure, shortened: as §3
[24] = Toxicity in C57BL/6 mouse assessed as change in spleen weight at 50 mg/kg, ip administered as single dose and measured after 15 days (reference value: 0.1 to 0.2 g); format: organism-based; details: in vivo, 360 h, time 15 day; procedure, shortened: as §3
[25] = Toxicity in C57BL/6 mouse assessed as change in kidney weight at 50 mg/kg, ip administered as single dose and measured after 15 days (reference value: 0.3 g); format: organism-based; details: in vivo, 360 h, time 15 day; procedure, shortened: as §3
[26] = Acute toxicity in C57BL/6 mouse assessed as mortality at 500 mg/kg, ip administered as single dose and measured after 15 days; format: organism-based; details: in vivo, 360 h, time 15 day
Procedure, shortened: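 Single intraperitoneal injection (100 µL) into female C57BL/6 mice, with IP2 diluted in sterile PBS at 50, 100, 250 or 500 mg/kg; PBS-treated controls. Behaviour watched right after and at 30 min. Body weight followed every 2–3 days for 15 days. Euthanasia criterion was weight loss ≥20%. Liver, spleen and kidney weights taken at day 15.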

MCA-205 = assay: Antitumor activity against mouse wild type MCA-205 cells implanted in C57BL/6 mouse assessed as decrease in tumor growth pretreatment at 2.5 mg/kg,iv administered starting from day 7 post inoculation at five days interval upto 17 days relative to control; format: functional, organism-based; details: time <= 17.0 day
Procedure, shortened: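 MCA205 WT fibrosarcoma cells were inoculated subcutaneously into the right flank of female C57BL/6 mice. Dosing was 2.5 mg/kg iv from day 7 post-inoculation, repeated every 5 days until day 17; controls were untreated. Tumor area was recorded every 3–4 days up to ethical limits, and tumor size was measured at killing. Analysis was by one-way ANOVA.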

SMILES: COc1ccc(-c2cc(=O)c3c(O)cc(OP(=O)([O-])[O-])c(-c4cc(-c5cc(=O)c6c(O)cc(OP(=O)([O-])[O-])cc6o5)ccc4OC)c3o2)cc1.[Na+].[Na+].[Na+].[Na+]
- AUC(0-t) at 24 h [1]: 655 µg·h/mL
- %AUCextra [2]: 1.3%
- Activity [3]: 19.5 g
- Activity [4]: 19.5 g
- Activity [5]: 0.1 g
- Activity [6]: 0.2 g
- microsomal CLint [7]: 8 µL/min/mg
- microsomal CLint [8]: 11 µL/min/mg
- fraction unbound at 2 µM [9]: 0.02
- fraction unbound at 2 µM [10]: 0.019
- fraction unbound at 2 µM [11]: 0.017
- Activity [12]: 40%
- inhibition [13]: 87.2%
- Tmax [14]: 5 min
- half-life [15]: 48 min
- bioavailability [16]: 86%
- MRT last at 24 h [17]: 42 min
- MRT last at 24 h [18]: 54 min
- MRT last at 24 h [19]: 228 min
- %AUCextra [20]: 0.9%
- Activity [21]: 19.1 g
- Activity [22]: 20.4 g
- Activity [23]: 1 g
- Activity [24]: 0.1 g
- Activity [25]: 0.3 g
- Activity [26]: Non-Toxic
- Activity (MCA-205): Active
